Measured values from ChEMBL document CHEMBL4311975, “Exploration of the antibiotic potentiating activity of indolglyoxylpolyamines” (Eur J Med Chem, 2019).
In brackets after ≈: the same amount, converted by molar mass.

Key:
Staphylococcus aureus = assay: Antibacterial activity against Staphylococcus aureus ATCC 25923 assessed as growth inhibition incubated for 18 hrs by broth dilution method; type: functional; settings: ATCC 25923, 18 h
How it was run: (§1)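 Broth microdilution following CA-SFM recommendations. Inoculum was 10^5 CFU in Mueller-Hinton broth with two-fold serial drug dilutions. Plates were incubated 18 h at 37 °C. MIC was the lowest concentration giving complete inhibition of visible growth. Values are means, n = 3.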

Pseudomonas aeruginosa [1] = assay: Antibacterial activity against Pseudomonas aeruginosa ATCC 27853 assessed as growth inhibition incubated for 18 hrs by broth dilution method; type: functional; how it was run: as §1
Escherichia coli = assay: Antibacterial activity against Escherichia coli ATCC 25922 assessed as growth inhibition incubated for 18 hrs by broth dilution method; type: functional; how it was run: as §1
Klebsiella pneumoniae = assay: Antibacterial activity against Klebsiella pneumoniae ATCC 700603 assessed as growth inhibition incubated for 18 hrs by resazurin dye based assay; type: functional
How it was run: (§2)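 Overnight cultures were diluted 40-fold in MHB and grown 1.5–2 h at 37 °C to mid-log phase. Cells were added at 5×10^5 CFU/mL final to two-fold compound dilutions (0.008–32 μg/mL final), in duplicate, for 18 h at 37 °C. Resazurin (0.001% final) was added for 2 h and MIC read by eye. Means, n = 2.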

Acinetobacter baumannii = assay: Antibacterial activity against Acinetobacter baumannii ATCC 19606 assessed as growth inhibition incubated for 18 hrs by resazurin dye based assay; type: functional; settings: ATCC 19606 = CIP 70.34 = JCM 6841, 18 h; how it was run: as §2
Candida albicans = assay: Antifungal activity against Candida albicans ATCC 90028 assessed as growth inhibition incubated for 36 hrs by resazurin dye based assay; type: functional; settings: ATCC 90028, 36 h
How it was run: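 Yeast was grown 3 days on YPD agar at 30 °C. Colonies were suspended and diluted in YNB broth to 2.5×10^3 CFU/mL, then added to two-fold compound dilutions (0.008–32 μg/mL final), in duplicate. Plates stood 36 h at 35 °C without shaking. Means, n = 2.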

Cryptococcus neoformans = assay: Antifungal activity against Cryptococcus neoformans ATCC 208821 assessed as growth inhibition incubated for 36 hrs by resazurin dye based assay; type: functional; settings: ATCC 208821, 36 h
How it was run: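 Cryptococcus was grown 3 days on YPD agar at 30 °C, suspended, and diluted in YNB broth to 2.5×10^3 CFU/mL. Cells were exposed to 0.008–32 μg/mL compound (final), in duplicate, for 36 h at 35 °C without shaking. Resazurin (0.006% final) was added for a further 3 h. MIC was read from absorbance at OD570–600. Means, n = 2.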

Pseudomonas aeruginosa [2] = assay: Potentiation of doxycycline-induced antibacterial activity against Pseudomonas aeruginosa ATCC 27853 assessed as concentration required to restore 2 ug/ml doxycycline activity measured after 18 hrs; type: functional
How it was run: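 Inoculum was 5×10^5 CFU in MHB with two-fold serial dilutions of adjuvant plus fixed doxycycline at 2 μg/mL. […] Repeated independently in triplicate.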

L6 = assay: Cytotoxicity against rat L6 cells measured after 72 hrs by alamar blue assay; type: cell-based; settings: L6, 72 h
How it was run: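 Rat L6 myoblasts, 4×10^4/well in RPMI 1640 with L-glutamine and 10% FBS, received seven 3-fold dilutions (90 to 0.123 μg/mL) for 72 h. Alamar Blue was added for 2 h and fluorescence read at ex 536/em 588 nm. Podophyllotoxin served as reference. Means, n = 2.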

[3] = Cytotoxicity against human HEK293 cells measured after 20 hrs by resazurin dye based fluorescence assay; type: cell-based
How it was run: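 HEK293 cells, 5,000/well in DMEM with 10% FBS, were exposed to compound for 20 h at 37 °C, 5% CO2. Resazurin (100 μM final) was added for 3 h, then fluorescence read at ex 560/em 590. Signal was normalised to tamoxifen (74 μg/mL, 0%) and untreated growth (100%), and CC50 came from dose-response fitting. Top dose 32 μg/mL. Means, n = 2.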

[4] = Hemolytic activity against Sprague-Dawley rat RBC assessed as release of hemoglobin at 50 uM incubated for 1 hr relative to control; type: ADME, cell-based, Erythrocyte; settings: red blood cells (erythrocytes), read-out: Activity
How it was run: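 Fresh Sprague-Dawley rat erythrocytes were washed in saline and resuspended at 2% v/v. Cells were incubated with compound in DMSO/PBS for 1 h at 37 °C, then centrifuged at 200 g, and supernatant absorbance read at 540 nm. Results were normalised to DMSO/PBS (0%) and 0.1% Triton X-100 (100%). Single-point testing used 50 μM; HC50 came from 10-point curves. Means of three experiments.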

[5] = system: Staphylococcus intermedius; assay: Antibacterial activity against Staphylococcus intermedius 1051997 assessed as growth inhibition incubated for 18 hrs by broth dilution method; type: functional; settings: Staphylococcus intermedius, 1051997, 18 h; how it was run: as §1
[6] = Klebsiella pneumoniae, 700603, 18 h

| Molecule | MIC (Staphylococcus aureus) | MIC (Pseudomonas aeruginosa [1]; ATCC 27853, 18 h) | MIC (Escherichia coli; ATCC 25922, 18 h) | MIC (Klebsiella pneumoniae; [6]) | MIC (Acinetobacter baumannii) | MIC (Candida albicans) | MIC (Cryptococcus neoformans) | Activity (Pseudomonas aeruginosa [2]) | IC50 (L6) | CC50 at 20 h [3] | hemolysis at 1 h, 50 µM [4] | MIC [5] | MIC (Pseudomonas aeruginosa [1]) | MIC (Escherichia coli) | MIC (Klebsiella pneumoniae) |
| --- | --- | --- | --- | --- | --- | --- | --- | --- | --- | --- | --- | --- | --- | --- | --- |
| O=C(NCCCNCCCCNCCCNC(=O)C(=O)c1c[nH]c2c(Cl)cccc12)C(=O)c1c[nH]c2c(Cl)cccc12.O=C(O)C(F)(F)F.O=C(O)C(F)(F)F | 50 µM | 200 µM | 200 µM | > 38.1 µM | > 38.1 µM | > 38.1 µM | 19.1 µM | 25 µM | 7.47 µM | 31.6 µM | 1.1% | – | – | – | – |
| O=C(NCCCNCCCCNCCCNC(=O)C(=O)c1c[nH]c2ccc(F)cc12)C(=O)c1c[nH]c2ccc(F)cc12.O=C(O)C(F)(F)F.O=C(O)C(F)(F)F | 25 µM | 200 µM | 200 µM | > 39.6 µM | > 39.6 µM | > 39.6 µM | 9.9 µM | 12.5 µM | 71.1 µM | > 39.6 µM | 0% | 50 µM | – | – | – |
| OC(Cn1cncn1)(Cn1cncn1)c1ccc(F)cc1F [FLUCONAZOLE] | – | – | – | – | – | 0.125 µg/mL | 8 µg/mL | – | – | – | – | – | – | – | – |
| COc1ccc2[nH]cc(C(=O)C(=O)NCCCNCCCCNCCCNC(=O)C(=O)c3c[nH]c4ccc(OC)cc34)c2c1 | 100 µM (≈ 60.5 µg/mL) | > 200 µM | > 200 µM | > 38.4 µM | > 38.4 µM | > 38.4 µM | 19.2 µM | 12.5 µM | 56 µM | > 38.4 µM | 0% | 50 µM (≈ 30.2 µg/mL) | – | – | – |
| N#Cc1ccc2[nH]cc(C(=O)C(=O)NCCCNCCCCNCCCNC(=O)C(=O)c3c[nH]c4ccc(C#N)cc34)c2c1.O=C(O)C(F)(F)F.O=C(O)C(F)(F)F | 100 µM | > 200 µM | > 200 µM | > 38.9 µM | > 38.9 µM | > 38.9 µM | 38.9 µM | 50 µM | 37.1 µM | > 38.9 µM | 0% | > 200 µM | – | – | – |
| COc1cc([C@@H]2c3cc4c(cc3[C@H](O)[C@H]3COC(=O)[C@H]23)OCO4)cc(OC)c1OC [PODOFILOX] | – | – | – | – | – | – | – | – | 0.018 µM | – | – | – | – | – | – |
| COC(=O)c1ccc2[nH]cc(C(=O)C(=O)NCCCNCCCCNCCCNC(=O)C(=O)c3c[nH]c4ccc(C(=O)OC)cc34)c2c1.O=C(O)C(F)(F)F.O=C(O)C(F)(F)F | 100 µM | 200 µM | 200 µM | > 36 µM | > 36 µM | > 36 µM | > 36 µM | 25 µM | 41.8 µM | > 36 µM | 0% | 6.25 µM | – | – | – |
| O=C(NCCCNCCCCNCCCNC(=O)C(=O)c1c[nH]c2cccc(F)c12)C(=O)c1c[nH]c2cccc(F)c12 | > 70 µM | 140 µM (≈ 81.3 µg/mL) | 100 µM (≈ 58.1 µg/mL) | > 55.1 µM | > 55.1 µM | > 55.1 µM | > 55.1 µM | 35 µM | 167 µM | > 55 µM | 0.3% | 35 µM (≈ 20.3 µg/mL) | – | – | – |
| Cc1cccc2c(C(=O)C(=O)NCCCNCCCCNCCCNC(=O)C(=O)c3c[nH]c4c(C)cccc34)c[nH]c12.O=C(O)C(F)(F)F.O=C(O)C(F)(F)F | 25 µM | > 200 µM | > 200 µM | > 40 µM | > 40 µM | > 40 µM | 10 µM | 6.25 µM | 59.6 µM | > 40 µM | 0.1% | 12.5 µM | – | – | – |
| O=C(NCCCNCCCCNCCCNC(=O)C(=O)c1c[nH]c2cc(F)ccc12)C(=O)c1c[nH]c2cc(F)ccc12.O=C(O)C(F)(F)F.O=C(O)C(F)(F)F | 100 µM | > 200 µM | > 200 µM | > 39.6 µM | > 39.6 µM | > 39.6 µM | 19.8 µM | 25 µM | 69.1 µM | 12.5 µM | 0.3% | > 200 µM | – | – | – |
| COC(=O)c1ccc2c(C(=O)C(=O)NCCCNCCCCNCCCNC(=O)C(=O)c3c[nH]c4cc(C(=O)OC)ccc34)c[nH]c2c1.O=C(O)C(F)(F)F.O=C(O)C(F)(F)F | > 200 µM | > 200 µM | > 200 µM | > 36 µM | > 36 µM | > 36 µM | 9 µM | 25 µM | 63.6 µM | > 36 µM | 0.6% | 12.5 µM | – | – | – |
| O=C(NCCCNCCCCNCCCNC(=O)C(=O)c1c[nH]c2cc(Cl)ccc12)C(=O)c1c[nH]c2cc(Cl)ccc12.O=C(O)C(F)(F)F.O=C(O)C(F)(F)F | 6.25 µM | 100 µM | 50 µM | 38.1 µM | 38.1 µM | 38.1 µM | 4.8 µM | 6.25 µM | 33.2 µM | 19.1 µM | 11.6% | 3.12 µM | – | – | – |
| N#Cc1ccc2c(C(=O)C(=O)NCCCNCCCCNCCCNC(=O)C(=O)c3c[nH]c4cc(C#N)ccc34)c[nH]c2c1.O=C(O)C(F)(F)F.O=C(O)C(F)(F)F | 100 µM | > 200 µM | 200 µM | > 38.9 µM | > 38.9 µM | > 38.9 µM | 38.9 µM | 50 µM | 46.9 µM | > 38.9 µM | 0% | 25 µM | – | – | – |
| CN[C@@H]1[C@H](O[C@H]2[C@H](O[C@H]3[C@H](O)[C@@H](O)[C@H](N=C(N)N)[C@@H](O)[C@@H]3N=C(N)N)O[C@@H](C)[C@]2(O)C=O)O[C@@H](CO)[C@H](O)[C@H]1O [STREPTOMYCIN] | 21.5 µM (≈ 12.5 µg/mL) | 21.5 µM (≈ 12.5 µg/mL) | 21.5 µM (≈ 12.5 µg/mL) | – | – | – | – | – | – | – | – | 10.7 µM (≈ 6.22 µg/mL) | – | – | – |
| O=C(NCCCNCCCCNCCCNC(=O)C(=O)c1c[nH]c2cc(C(F)(F)F)ccc12)C(=O)c1c[nH]c2cc(C(F)(F)F)ccc12.O=C(O)C(F)(F)F.O=C(O)C(F)(F)F | 50 µM | 200 µM | 100 µM | 35.2 µM | > 35.2 µM | 35.2 µM | 4.4 µM | 100 µM | 31.4 µM | 3.36 µM | 3.2% | 50 µM | – | – | – |
| O=C(NCCCNCCCCNCCCNC(=O)C(=O)c1c[nH]c2ccc(Cl)cc12)C(=O)c1c[nH]c2ccc(Cl)cc12.O=C(O)C(F)(F)F.O=C(O)C(F)(F)F | > 200 µM | > 100 µM | > 200 µM | > 38 µM | > 38 µM | 38 µM | > 38 µM | 14.9 µM | 19.8 µM | 4.73 µM | 0% | – | – | – | – |
| O=C(NCCCNCCCCNCCCNC(=O)C(=O)c1c[nH]c2ccccc12)C(=O)c1c[nH]c2ccccc12 | > 100 µM | > 100 µM | > 100 µM | > 41.4 µM | > 41.4 µM | > 41.4 µM | 10.3 µM | >50 µM | 60 µM | > 41.5 µM | 0% | > 100 µM | – | – | – |
| COLISTIN | – | – | – | – | – | – | – | – | – | – | – | – | 1 µM | 2 µM | 0.25 µg/mL |
